Laboratory results taken from ChEMBL document CHEMBL1152746, “Inhibitors of adenosine consuming parasites through polymer-assisted solution phase synthesis of lipophilic 5'-amido-5'-deoxyadenosine derivatives” (Bioorg Med Chem, 2009).

Test system: Plasmodium falciparum
Assay: Antiplasmodial activity against Plasmodium falciparum K1 as [3H]hypoxanthine uptake
Format: functional, organism-based
Settings: K1, 72 h
Method in brief: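 Erythrocytic stages of chloroquine- and pyrimethamine-resistant K1 strain grown in washed human A+ red cells, 2.5% hematocrit, 0.3% parasitemia. Medium was hypoxanthine-free RPMI 1640 with HEPES, NaHCO3, neomycin and AlbuMAX. DMSO stocks (10 mg/mL) tested as serial doubling dilutions for 48 h at 37 °C under 4% CO2, 3% O2, 93% N2. [3H]hypoxanthine then added for 24 h, cells harvested onto filters, scintillation counted.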

| SMILES | IC50 [nM] |
| --- | --- |
| O=C(CCCOc1ccccc1)NC[C@H]1O[C@@H](n2cnc3c(NCc4ccc(Oc5ccccc5)cc4)ncnc32)[C@H](O)[C@@H]1O | 2800 |
| O=C(Cc1cccc2ccccc12)NC[C@H]1O[C@@H](n2cnc3c(NCc4ccc(Oc5ccccc5)cc4)ncnc32)[C@H](O)[C@@H]1O | 300 |
| O=C(NC[C@H]1O[C@@H](n2cnc3c(NCc4ccc(Oc5ccccc5)cc4)ncnc32)[C@H](O)[C@@H]1O)c1ccc(Oc2ccccc2)cc1 | 3300 |
| O=C(NC[C@H]1O[C@@H](n2cnc3c(NCc4ccc(Oc5ccccc5)cc4)ncnc32)[C@H](O)[C@@H]1O)c1cc(Cl)cc(Cl)c1 | 3500 |
| O=C(NC[C@H]1O[C@@H](n2cnc3c(NCc4ccc(Oc5ccccc5)cc4)ncnc32)[C@H](O)[C@@H]1O)c1ccc2c(c1)[nH]c(=O)n2Cc1ccccn1 | 2100 |
| COc1cccc(CC(=O)NC[C@H]2O[C@@H](n3cnc4c(NCc5ccc(Oc6ccccc6)cc5)ncnc43)[C@H](O)[C@@H]2O)c1 | 3400 |
| O=C(NC[C@H]1O[C@@H](n2cnc3c(NCc4ccc(Oc5ccccc5)cc4)ncnc32)[C@H](O)[C@@H]1O)c1ccc2c(c1)[nH]c(=O)n2COc1ccccc1 | 3300 |
| O=C(CCCc1c[nH]c2ccccc12)NC[C@H]1O[C@@H](n2cnc3c(NCc4ccc(Oc5ccccc5)cc4)ncnc32)[C@H](O)[C@@H]1O | > 8500 |
| CC(C)=CC(=O)NC[C@H]1O[C@@H](n2cnc3c(NCc4ccc(Oc5ccccc5)cc4)ncnc32)[C@H](O)[C@@H]1O | 4300 |
| CC(C)CCC(=O)NC[C@H]1O[C@@H](n2cnc3c(NCc4ccc(Oc5ccccc5)cc4)ncnc32)[C@H](O)[C@@H]1O | 4600 |
| O=C(NC[C@H]1O[C@@H](n2cnc3c(NCc4ccc(Oc5ccccc5)cc4)ncnc32)[C@H](O)[C@@H]1O)c1ccc2c(c1)ncn2Cc1ccccn1 | 4000 |
| COCCCn1c(=O)[nH]c2cc(C(=O)NC[C@H]3O[C@@H](n4cnc5c(NCc6ccc(Oc7ccccc7)cc6)ncnc54)[C@H](O)[C@@H]3O)ccc21 | 900 |
| C=CCn1cnc2cc(C(=O)NC[C@H]3O[C@@H](n4cnc5c(NCc6ccc(Oc7ccccc7)cc6)ncnc54)[C@H](O)[C@@H]3O)ccc21 | 2700 |
| O=C(CCCc1ccccc1)NC[C@H]1O[C@@H](n2cnc3c(NCc4ccc(Oc5ccccc5)cc4)ncnc32)[C@H](O)[C@@H]1O | 2600 |
| O=C(Cc1cccc(Cl)c1)NC[C@H]1O[C@@H](n2cnc3c(NCc4ccc(Oc5ccccc5)cc4)ncnc32)[C@H](O)[C@@H]1O | 3100 |
| O=C(NC[C@H]1O[C@@H](n2cnc3c(NCc4ccc(Oc5ccccc5)cc4)ncnc32)[C@H](O)[C@@H]1O)c1ccc2c(c1)ncn2Cc1cccc2ccccc12 | 2200 |
| CCCCCn1cnc2cc(C(=O)NC[C@H]3O[C@@H](n4cnc5c(NCc6ccc(Oc7ccccc7)cc6)ncnc54)[C@H](O)[C@@H]3O)ccc21 | 1500 |
| CCCCn1c(=O)[nH]c2cc(C(=O)NC[C@H]3O[C@@H](n4cnc5c(NCc6ccc(Oc7ccccc7)cc6)ncnc54)[C@H](O)[C@@H]3O)ccc21 | 3100 |
| COCCCn1cnc2cc(C(=O)NC[C@H]3O[C@@H](n4cnc5c(NCc6ccc(Oc7ccccc7)cc6)ncnc54)[C@H](O)[C@@H]3O)ccc21 | 2600 |
| O=C(NC[C@H]1O[C@@H](n2cnc3c(NCc4ccc(Oc5ccccc5)cc4)ncnc32)[C@H](O)[C@@H]1O)c1ccc2c(c1)[nH]c(=O)n2CCC1=CCCCC1 | 2900 |
| CCN(CC)CCCC(C)Nc1ccnc2cc(Cl)ccc12 (stereo unspecified) [CHLOROQUINE] | 900 |
